Structures are written as SMILES. ≈ marks a conversion by molar mass, not a printed value. Calls of active or inactive are those of the source.

Data set [1] relates to Candida albicans. In words: Fungicidal activity against Candida albicans MTCC 183 assessed as fungal killing incubated for 24 hrs. In kind it is functional. Summed up: (§1)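 Compound at 125–0.97 µg/mL in Mueller Hinton broth in microcentrifuge tubes, each Candida strain added, held 24 h at 37 °C. 10 µL of the treated suspension plated on Mueller Hinton agar and incubated a further 24 h at 37 °C. MFC is the lowest concentration that kills the strain. Duplicates, means reported.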

In data set [2] the test system is Candida albicans. In words: Fungicidal activity against Candida albicans MTCC 1637 assessed as fungal killing incubated for 24 hrs. The format is functional. Particulars: MTCC 1637, 24 h. Summed up:
as §1

In data set [3] the test system is Candida albicans. In words: Fungicidal activity against Candida albicans MTCC 227 assessed as fungal killing incubated for 24 hrs. The format is functional. The settings on record: MTCC 227, 24 h. Summed up: as §1
The test system of a further data set is Nakaseomyces glabratus. In words: Antifungal activity against Candida glabrata MTCC 3019 assessed as inhibition of fungal growth incubated for 24 hrs by agar well diffusion method. The format is functional. The settings on record: MTCC 3019, 24 h. Summed up:
(§2)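 Candida strains from MTCC, pre-cultured and spread on Mueller Hinton agar. Wells received compound dissolved in 10% DMSO, 125–0.97 µg/mL; miconazole standard over the same range, DMSO negative control. After 24 h at 37 °C, MIC was read as the lowest concentration giving an inhibition zone. Duplicate experiments, means given.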
On the technique in general: A growth-free zone around the sample is the usual read-out of agar diffusion tests.

The next data set relates to Micrococcus luteus. In words: Bactericidal activity against Micrococcus luteus MTCC 2470 assessed as bacterial killing incubated for 24 hrs. In kind it is functional. Particulars: MTCC 2470, 24 h. Summed up:
(§3)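 Broth tube assay: compound at 0–125 µg/mL in Mueller Hinton broth, overnight culture added to 0.5 McFarland (1.5 × 10^8 cfu/mL), held 24 h at 37 °C. 10 µL from each tube plated on Mueller Hinton agar. MBC is the lowest concentration that kills the strain. Duplicates, means reported.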

The test system of data set [4] is Candida albicans. In words: Antifungal activity against Candida albicans MTCC 1637 assessed as inhibition of fungal growth incubated for 24 hrs by agar well diffusion method. The format is functional. Particulars: MTCC 1637, 24 h. Summed up:
as §2

The test system of data set [5] is Candida albicans. In words: Antifungal activity against Candida albicans MTCC 3018 assessed as inhibition of fungal growth incubated for 24 hrs by agar well diffusion method. In kind it is functional. The settings on record: MTCC 3018, 24 h. Summed up:
as §2

Data set [6] has as its system Candida albicans. In words: Induction of ROS generation in Candida albicans MTCC 3017 assessed as accumulation of intracellular ROS level by measuring fluorescence intensity after 24 hrs by DCFH-DA probe based fluorimetric assay. The format is functional, organism-based. Summed up: (§4)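 C. albicans MTCC 3017 biofilms grown 24 h at 37 °C in 96-well plates, then treated 24 h with compound at 0, 5, 10, 15, 20, 25 µg/mL; untreated cells served as control. Cells then loaded with 10 µM DCFH-DA for 24 h in the dark, and fluorescence read at 485 nm excitation and 535 nm emission. Triplicates.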

Another data set deals with Staphylococcus aureus. In words: Bactericidal activity against Staphylococcus aureus MTCC 96 assessed as bacterial killing incubated for 24 hrs. In kind it is functional. The settings on record: MTCC 96, 24 h. Summed up:
as §3

Data set [7] addresses Lanosterol 14-alpha demethylase (Candida albicans (strain SC5314 / ATCC MYA-2876) (Yeast), UniProt P10613). In words: Inhibition of CYP51 in Candida albicans MTCC 3017 assessed as reduction in ergosterol level incubated for 20 hrs by UV-visible spectrophotometry analysis. Summed up:
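Modified Breivik–Owades sterol method: Mueller Hinton broth with compound at 0, 2, 4, 8, 16 µg/mL, inoculated with single Candida colonies, shaken at 200 rpm for 20 h at 30 °C. Pellets washed and weighed, saponified in 25% alcoholic KOH for 70 min at 90 °C, sterols extracted into n-heptane, diluted 1:5 in ethanol and scanned at 230–310 nm. Triplicates.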

For the next data set, the system named is Pichia kudriavzevii. In words: Fungicidal activity against Candida krusei MTCC 3020 assessed as fungal killing incubated for 24 hrs. The format is functional. The settings on record: MTCC 3020, 24 h. Summed up:
as §1

Data set [8] has as its system Candida albicans. In words: Antifungal activity against Candida albicans MTCC 3017 assessed as inhibition of fungal growth incubated for 24 hrs by agar well diffusion method. In kind it is functional. Particulars: MTCC 3017, 24 h. Summed up: as §2
The next data set deals with Bacillus subtilis. In words: Ratio of MBC to MIC against Bacillus subtilis MTCC 121. The format is functional.
In data set [9] the test system is Candida albicans. In words: Fungicidal activity against Candida albicans MTCC 3018 assessed as fungal killing incubated for 24 hrs. The format is functional. The settings on record: MTCC 3018, 24 h. Summed up: as §1
The next data set deals with Pichia sporocuriosa. In words: Antifungal activity against Issatchenkia hanoiensis MTCC 4755 assessed as inhibition of fungal growth incubated for 24 hrs by agar well diffusion method. The settings on record: MTCC 4755, 24 h. The format is functional. Summed up:
as §2

For data set [10], the system named is Candida albicans. In words: Induction of ROS generation in Candida albicans MTCC 3017 assessed as accumulation of intracellular ROS level by measuring fluorescence intensity at 5 ug/ml after 24 hrs by DCFH-DA probe based fluorimetric assay. The format is functional, organism-based. Summed up:
as §4

Another data set relates to Escherichia coli. In words: Bactericidal activity against Escherichia coli MTCC 739 assessed as bacterial killing incubated for 24 hrs. In kind it is functional. The settings on record: MTCC 739, 24 h. Summed up: as §3
Data set [11] relates to Candida albicans. In words: Ratio of MFC to MIC against Candida albicans MTCC 4748. The format is functional. Summed up: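 MIC by agar well diffusion: Candida lawns on Mueller-Hinton agar, wells loaded with compound in 10% DMSO (125–0.97 µg/mL), 24 h at 37 °C, lowest concentration giving an inhibition zone. MFC: compound in Mueller-Hinton broth (125–0.97 µg/mL) with yeast, 24 h at 37 °C, 10 µL plated on agar, lowest killing concentration after 24 h. Ratio is MFC/MIC.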

The subject of data set [12] is Candida albicans. In words: Ratio of MFC to MIC against Candida albicans MTCC 183. The format is functional.
Data set [13] concerns Candida albicans. In words: Induction of ROS generation in Candida albicans MTCC 3017 assessed as accumulation of intracellular ROS level by measuring fluorescence intensity at 25 ug/ml after 24 hrs by DCFH-DA probe based fluorimetric assay. The format is functional, organism-based. Summed up:
as §4

Data set [14] has as its system Candida albicans. In words: Ratio of MFC to MIC against Candida albicans MTCC 1637. In kind it is functional.

Lanosterol 14-alpha demethylase, sequence (P10613 whole entry): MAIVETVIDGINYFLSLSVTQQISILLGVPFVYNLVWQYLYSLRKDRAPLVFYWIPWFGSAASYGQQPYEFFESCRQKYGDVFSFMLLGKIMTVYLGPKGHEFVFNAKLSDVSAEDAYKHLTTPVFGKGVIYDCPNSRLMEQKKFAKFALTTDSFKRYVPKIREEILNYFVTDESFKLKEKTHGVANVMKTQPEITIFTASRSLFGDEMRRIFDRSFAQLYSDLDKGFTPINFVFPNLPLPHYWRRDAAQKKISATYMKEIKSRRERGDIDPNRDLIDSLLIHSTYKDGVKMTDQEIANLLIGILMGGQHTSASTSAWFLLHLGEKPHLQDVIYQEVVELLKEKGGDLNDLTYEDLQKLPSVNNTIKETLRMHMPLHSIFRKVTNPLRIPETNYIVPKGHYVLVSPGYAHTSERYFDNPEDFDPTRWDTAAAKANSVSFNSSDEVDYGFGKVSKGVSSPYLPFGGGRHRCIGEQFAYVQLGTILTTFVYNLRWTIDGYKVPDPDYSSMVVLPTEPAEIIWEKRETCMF

Regarding `COc1ccc2c(c1)Cc1c(C(=O)N/N=C/c3c(F)cc(F)cc3F)n[nH]c1-2`, in the data set on Candida albicans [1], the MFC (as a rule, the lowest tested concentration that kills the fungus rather than only halting it) was “inactive”. For the same compound, the minimal fungicidal concentration (MFC) in the data set on Candida albicans [2] came out at 31.2 µg/mL (≈ 80.8 µM); in the data set with Candida albicans [3], 15.6 µg/mL (≈ 40.4 µM); in the data set with Pichia kudriavzevii, 31.2 µg/mL (≈ 80.8 µM); in the data set with Candida albicans [9], 15.6 µg/mL (≈ 40.4 µM). The MIC (in general, the lowest concentration that inhibits growth of the organism) with Nakaseomyces glabratus was determined as 15.6 µg/mL (≈ 40.4 µM); in the data set on Candida albicans [4], 15.6 µg/mL (≈ 40.4 µM); with Candida albicans [5], 7.8 µg/mL (≈ 20.2 µM); in the data set on Candida albicans [8], 3.9 µg/mL (≈ 10.1 µM); in the data set with Pichia sporocuriosa it was 15.6 µg/mL (≈ 40.4 µM). The MBC (as a rule, the smallest concentration meeting the test's criterion for killing) in the data set with Micrococcus luteus worked out at 15.6 µg/mL (≈ 40.4 µM); in the data set on Staphylococcus aureus, 7.8 µg/mL (≈ 20.2 µM); in the data set on Escherichia coli, 7.8 µg/mL (≈ 20.2 µM). Also, the Activity result in the data set with Candida albicans [6] is “Dose-dependent effect”. Further, the “inhibition (INH)” value in data set [7] is “Dose-dependent effect”. In addition, the Ratio in the data set on Bacillus subtilis, with Candida albicans [11], in the data set on Candida albicans [12] and with Candida albicans [14] was 2 throughout. For the same compound, the outcome in the data set on Candida albicans [10] and with Candida albicans [13] was Active.

With `O=C(N/N=C/c1ccc(O)cc1)c1n[nH]c2c1Cc1cc(F)ccc1-2`, the MFC entry in the data set on Candida albicans [1] is “inactive”. The MFC was determined as 31.2 µg/mL (≈ 92.8 µM) in the data set on Candida albicans [2], 15.6 µg/mL (≈ 46.4 µM) with Candida albicans [3], 31.2 µg/mL (≈ 92.8 µM) in the data set on Pichia kudriavzevii and 31.2 µg/mL (≈ 92.8 µM) in the data set with Candida albicans [9]. For the same compound, the MIC came out at 15.6 µg/mL (≈ 46.4 µM) in the data set on Nakaseomyces glabratus; 15.6 µg/mL (≈ 46.4 µM) in the data set with Candida albicans [4]; 15.6 µg/mL (≈ 46.4 µM) in the data set on Candida albicans [5]; 7.8 µg/mL (≈ 23.2 µM) in the data set with Candida albicans [8]; 31.2 µg/mL (≈ 92.8 µM) with Pichia sporocuriosa. Moreover, the MBC in the data set on Micrococcus luteus came to 15.6 µg/mL (≈ 46.4 µM); in the data set on Staphylococcus aureus it was 7.8 µg/mL (≈ 23.2 µM); in the data set on Escherichia coli, 7.8 µg/mL (≈ 23.2 µM). In addition, the Ratio in the data set with Bacillus subtilis, in the data set with Candida albicans [11], in the data set with Candida albicans [12] and in the data set on Candida albicans [14] was 2 each time.

Turning to `COc1cc(/C=N/NC(=O)c2n[nH]c3c2Cc2ccccc2-3)ccc1O`, the MFC result in the data set with Candida albicans [1] was “inactive”. The minimal fungicidal concentration (MFC) was determined as 31.2 µg/mL (≈ 89.6 µM) with Candida albicans [2], 15.6 µg/mL (≈ 44.8 µM) in the data set with Candida albicans [3], 31.2 µg/mL (≈ 89.6 µM) in the data set with Pichia kudriavzevii and 31.2 µg/mL (≈ 89.6 µM) in the data set on Candida albicans [9]. The MIC with Nakaseomyces glabratus came to 3.9 µg/mL (≈ 11.2 µM); with Candida albicans [4], 15.6 µg/mL (≈ 44.8 µM); in the data set with Candida albicans [5] it was 15.6 µg/mL (≈ 44.8 µM); in the data set on Candida albicans [8], 7.8 µg/mL (≈ 22.4 µM); with Pichia sporocuriosa, 15.6 µg/mL (≈ 44.8 µM). Moreover, the MBC stood at 15.6 µg/mL (≈ 44.8 µM) in the data set with Micrococcus luteus, 7.8 µg/mL (≈ 22.4 µM) with Staphylococcus aureus and 15.6 µg/mL (≈ 44.8 µM) in the data set on Escherichia coli. The Ratio in the data set on Bacillus subtilis, with Candida albicans [11], in the data set with Candida albicans [12] and in the data set on Candida albicans [14] was 2 each time.

Consider `O=C(N/N=C/c1ccc(O)cc1)c1n[nH]c2c1Cc1ccccc1-2`, for which the MFC entry in the data set on Candida albicans [1] is “inactive”. The MFC amounted to 31.2 µg/mL (≈ 98 µM) in the data set with Candida albicans [2], 15.6 µg/mL (≈ 49 µM) with Candida albicans [3], 31.2 µg/mL (≈ 98 µM) in the data set with Pichia kudriavzevii and 15.6 µg/mL (≈ 49 µM) in the data set with Candida albicans [9]. Moreover, the MIC in the data set on Nakaseomyces glabratus is more than 31.2 µg/mL; in the data set on Candida albicans [4], 15.6 µg/mL (≈ 49 µM); in the data set on Candida albicans [5], 7.8 µg/mL (≈ 24.5 µM); in the data set on Candida albicans [8] it was 7.8 µg/mL (≈ 24.5 µM); in the data set with Pichia sporocuriosa it was 31.2 µg/mL (≈ 98 µM). The MBC with Micrococcus luteus turned out to be 15.6 µg/mL (≈ 49 µM); with Staphylococcus aureus, 7.8 µg/mL (≈ 24.5 µM); in the data set on Escherichia coli it was 7.8 µg/mL (≈ 24.5 µM). Moreover, the Ratio in the data set on Bacillus subtilis, with Candida albicans [11], in the data set on Candida albicans [12] and in the data set with Candida albicans [14] was 2 throughout.

On to `COc1ccc2c(c1)Cc1c(C(=O)N/N=C/c3ccc(O)c(OC)c3)n[nH]c1-2`, for which the MFC is 31.2 µg/mL (≈ 82.5 µM) in the data set with Candida albicans [1] (MTCC 183, 24 h); 15.6 µg/mL (≈ 41.2 µM) in the data set with Candida albicans [2]; 7.8 µg/mL (≈ 20.6 µM) with Candida albicans [3]; 15.6 µg/mL (≈ 41.2 µM) with Pichia kudriavzevii; 15.6 µg/mL (≈ 41.2 µM) with Candida albicans [9]. In addition, the MIC was found to be 7.8 µg/mL (≈ 20.6 µM) in the data set on Nakaseomyces glabratus; 7.8 µg/mL (≈ 20.6 µM) in the data set on Candida albicans [4]; 7.8 µg/mL (≈ 20.6 µM) with Candida albicans [5]; 3.9 µg/mL (≈ 10.3 µM) in the data set with Candida albicans [8]; 15.6 µg/mL (≈ 41.2 µM) in the data set with Pichia sporocuriosa. Further, the MBC with Micrococcus luteus, in the data set on Staphylococcus aureus and in the data set with Escherichia coli was 7.8 µg/mL (≈ 20.6 µM) in each case. In addition, in the data set with Candida albicans [6], the Activity entry is “Dose-dependent effect”. Also, the “inhibition (INH)” value in data set [7] is given as “Dose-dependent effect”. Moreover, the Ratio in the data set on Bacillus subtilis, in the data set with Candida albicans [11], with Candida albicans [12] and in the data set on Candida albicans [14] was 2 throughout. Moreover, the result in the data set on Candida albicans [10] and in the data set on Candida albicans [13] was Active.

(Values after ChEMBL document CHEMBL4373647, “Design, synthesis, and antimicrobial evaluation of 1,4-dihydroindeno[1,2-c]pyrazole tethered carbohydrazide hybrids: exploring their in silico ADMET, ergosterol inhibition and ROS inducing potential” (Medchemcomm, 2019).)
